# In ChEMBL document CHEMBL3352268, “Structures and bioactivities of dihydrochalcones from Metrodorea stipularis” (J Nat Prod, 2014):
# Assays:
# [1] = test system: Plasmodium falciparum; experiment: Antimalarial activity against Plasmodium falciparum Dd2 after 72 hrs by SYBR Green-based parasite proliferation assay; assay type: functional; details: Dd2, 72 h
# Method in brief: (§1)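 Parasites grown in human O+ erythrocytes in RPMI 1640 with hypoxanthine, HEPES, Albumax and 5% human serum, under 3% CO2/1% O2/96% N2 at 37 °C. Cultures were exposed to serial dilutions of compound for 72 h. Parasite DNA growth was read by SYBR Green fluorescence. EC50 was derived from quadruplicate runs, with bromophycolide A as positive control.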
# [2] = target: Procathepsin L (Homo sapiens, UniProt P07711); experiment: Inhibition of cathepsin L (unknown origin) using fluorometric Z-Phe-Arg-AMC as substrate by spectrofluorimetry
# Method in brief: (§2)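 Enzyme activated 5 min with DTT in acetate buffer pH 5.5 at 37 °C, then incubated 5 min with sample. Z-Phe-Arg-AMC at 185 μM (catB) or 10 μM (catL), with stirring; fluorescence ex 355/em 460 nm. Controls: no inhibitor, and E-64. Run in triplicate. IC50 from rates at ≥7 inhibitor concentrations by nonlinear regression.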
# [3] = target: Cruzipain (Trypanosoma cruzi, UniProt P25779); experiment: Inhibition of Trypanosoma cruzi cruzain using Z-Phe-Arg-AMC as substrate by spectrofluorimetry
# Method in brief: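 Substrate Z-Phe-Arg-AMC; activity tracked 5 min with stirring in phosphate buffer pH 6.3 with DTT at 37 °C, in cuvettes (ex 380/em 460 nm). Controls: no inhibitor, and E-64. Run in triplicate. IC50 from rates at five inhibitor concentrations by nonlinear regression.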
# [4] = test system: Plasmodium falciparum; experiment: Antimalarial activity against Plasmodium falciparum W2 after 72 hrs by SYBR Green-based parasite proliferation assay; assay type: functional, organism-based; details: W2, 72 h; method in brief: as §1
# [5] = test system: Plasmodium falciparum; experiment: Antimalarial activity against Plasmodium falciparum 3D7 after 72 hrs by SYBR Green-based parasite proliferation assay; assay type: functional, organism-based; details: 3D7, 72 h; method in brief: as §1
# [6] = target: Cathepsin B (Homo sapiens, UniProt P07858); experiment: Inhibition of cathepsin B (unknown origin) using fluorometric Z-Phe-Arg-AMC as substrate by spectrofluorimetry; method in brief: as §2
# Procathepsin L, sequence (P07711 whole entry): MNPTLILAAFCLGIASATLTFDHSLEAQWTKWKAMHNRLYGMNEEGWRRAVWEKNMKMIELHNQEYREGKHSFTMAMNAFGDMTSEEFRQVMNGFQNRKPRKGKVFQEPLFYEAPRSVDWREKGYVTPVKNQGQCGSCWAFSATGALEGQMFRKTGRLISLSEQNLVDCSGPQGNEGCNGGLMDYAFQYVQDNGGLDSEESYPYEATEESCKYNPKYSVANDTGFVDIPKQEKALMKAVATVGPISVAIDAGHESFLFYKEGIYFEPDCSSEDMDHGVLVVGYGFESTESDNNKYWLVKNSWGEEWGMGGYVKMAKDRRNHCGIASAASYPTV
# Cruzipain, sequence (P25779 whole entry): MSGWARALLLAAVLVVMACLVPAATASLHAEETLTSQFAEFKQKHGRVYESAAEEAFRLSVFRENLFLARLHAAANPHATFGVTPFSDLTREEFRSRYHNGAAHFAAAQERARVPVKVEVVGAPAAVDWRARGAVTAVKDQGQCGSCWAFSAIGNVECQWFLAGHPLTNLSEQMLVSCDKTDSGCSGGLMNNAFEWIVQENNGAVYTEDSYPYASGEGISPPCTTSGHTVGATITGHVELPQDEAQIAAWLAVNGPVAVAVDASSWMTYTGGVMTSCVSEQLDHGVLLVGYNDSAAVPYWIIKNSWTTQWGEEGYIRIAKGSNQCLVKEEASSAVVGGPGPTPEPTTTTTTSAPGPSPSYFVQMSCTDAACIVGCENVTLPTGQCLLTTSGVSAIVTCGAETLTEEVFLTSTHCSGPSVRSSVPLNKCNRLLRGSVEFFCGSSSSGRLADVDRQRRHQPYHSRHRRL
SMILES,EC50 [1],IC50 [2],IC50 [3],EC50 [4],EC50 [5],IC50 [6]
CC1(C)CCc2cc(CCC(=O)c3c(O)cc4c(c3O)CCC(C)(C)O4)ccc2O1,11.7 µM,> 100 µM,21.6 µM,6.7 µM,14.4 µM,
CC(C)=CCc1cc(CCC(=O)c2c(O)cc3c(c2O)CCC(C)(C)O3)ccc1O,,3.3 µM,12 µM,,,> 100 µM
CC(C)C[C@H](NC(=O)[C@H]1O[C@@H]1C(=O)O)C(=O)NCCCCN=C(N)N [E-64],,0.03 µM,,,,0.04 µM
CC(C)=CCC/C(C)=C\Cc1c(O)cc(O)c(C(=O)CCc2ccc(O)cc2)c1O,,1 µM,7.1 µM,,,> 100 µM
CC1(C)CCc2c(cc(O)c(C(=O)CCc3ccc4c(c3)CC3C(C)(C)CCCC3(C)O4)c2O)O1 (centres undefined),12.4 µM,> 100 µM,8.7 µM,8.5 µM,17.7 µM,8.5 µM
